Screening data from PubChem BioAssay.
Lmaj promast = Leishmania major promastigote growth inhibition, primary screen. Leishmania major promastigotes, resazurin fluorescence viability. hit rate 9% among 200,000. inhibition, % at 10 µM;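 also: promastigotes grown with compound for 44 hours at 28 °C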
Arbovirus anti = antivirals against arbovirus infection, primary screen, cell-based, full library, 10K replicate subset; arbovirus infection cell-based antiviral screen; inhibition, % at 10 µM; hit rate 0.37% among 200,000; AID 1251, 2008; in the data active = inhibition above about 30%
Rad51 HR inh = human RAD51 strand exchange inhibitors, primary screen, biochemical, fluorescence; inhibition, % at 10 µM; hRad51 DNA strand exchange, fluorescence dequenching; hit rate 0.085% among 200,000; AID 1385, 2008;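 active = inhibition above 40% at the single screening dose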;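 also: 0% = DMSO control wells and 100% = blanks with heterologous ssDNA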
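Material: Human Rad51 nucleoprotein filaments preassembled on unlabelled ssDNA | Also added: Labelled 47-mer dsDNA for strand exchange | Dosing: Single dose, 10 µM final compound | Schedule: 30-min compound preincubation and 15-min exchange, both room temperature | Technique: Fluorescence dequenching at 485/520 nm | Measure: Percent inhibition relative to plate controls and blanks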
Wee1 stabilizer = Wee1 degradation inhibitors, primary screen, cell-based, HeLa, Wee1K328M-luciferase, luminescence | Wee1-like protein kinase (Homo sapiens), P30291 | HeLa Luc-Wee1K328M stability; 100% = proteasome inhibitor MG132 effect | reporter increase, % at 5 µM | hit rate 1.2% among 220,000;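 active = activation above the mean of all tested compounds plus 3 SD, set per screening run, cut at about 8.8% in these data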;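 also: cells exposed to compound for 20 h before luminescence read; 0% = DMSO alone and 100% = MG132 at 30 µM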
Target sequence (P30291 whole entry K328M): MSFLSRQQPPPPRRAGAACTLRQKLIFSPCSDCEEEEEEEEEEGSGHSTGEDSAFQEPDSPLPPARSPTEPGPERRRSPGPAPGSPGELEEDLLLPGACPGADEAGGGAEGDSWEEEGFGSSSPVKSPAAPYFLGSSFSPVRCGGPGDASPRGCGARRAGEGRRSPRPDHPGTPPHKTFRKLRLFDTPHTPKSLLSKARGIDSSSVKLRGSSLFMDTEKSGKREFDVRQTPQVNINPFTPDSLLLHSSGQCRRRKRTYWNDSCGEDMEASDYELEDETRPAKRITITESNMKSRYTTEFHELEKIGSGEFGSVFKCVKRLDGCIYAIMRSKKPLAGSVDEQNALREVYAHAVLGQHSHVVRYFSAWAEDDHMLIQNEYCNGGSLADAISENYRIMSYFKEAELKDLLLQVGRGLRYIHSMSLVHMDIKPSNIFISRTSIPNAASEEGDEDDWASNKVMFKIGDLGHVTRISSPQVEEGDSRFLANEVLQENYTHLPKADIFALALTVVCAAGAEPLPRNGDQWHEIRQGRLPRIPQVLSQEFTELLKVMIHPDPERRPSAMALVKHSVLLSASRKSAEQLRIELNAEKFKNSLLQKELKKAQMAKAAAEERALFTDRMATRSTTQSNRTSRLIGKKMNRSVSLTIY
CHOP inhibitor = inhibitors of CHOP promoter induction, primary screen, cell-based, unfolded protein response, luciferase reporter | CHO-K1 CHOP-promoter luciferase, tunicamycin-induced, 15-18 h | inhibition, % at 10 µM | hit rate 3.8% among 220,000;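 active = compounds that reduced the stress-induced luciferase reporter signal by more than about 70% of percent inhibition, limit read from the data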;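 also: 0% = tunicamycin plus vehicle and 100% = wells without tunicamycin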
PKD1 kinase inh = inhibitors of human PKD1 kinase, biochemical, fluorescence polarization | inhibition, % (no concentration beside the values) | hit rate 0.056% among 200,000 | Serine/threonine-protein kinase D1 (Homo sapiens), Q15139 | PKD1 kinase fluorescence polarization assay
An asterisk follows results filed as active; nt = not tested or not shown. This is a sample that favours compounds with a hit; in the whole collection about 12% have one here. Rule as the data show it, unless noted: active = inhibition above about 50%; inactive = the rest.

SMILES | Lmaj promast | Arbovirus anti | Rad51 HR inh | Wee1 stabilizer | CHOP inhibitor | PKD1 kinase inh
Cc1ccc(S(=O)(=O)Cn2nnnc2C(C(C)C)N2CCN(c3nc4ccccc4s3)CC2)cc1 (stereo unspecified) | 98.8* | -0.8 | 2.9 | 1.6 | 11.9 | -4.4
CCCCOP(=O)(OCCCC)C(Nc1ccccc1)c1ccc2c(c1)OCO2 (stereo unspecified) | 0.9 | -24.9 | nt | 0.6 | 91.1* | -2.0
c1ccc(-c2cc3c(ccc4nonc43)nn2)cc1 | 2.2 | -10.1 | -7.3 | -0.3 | 19.0 | 5.8
CCCCC1(Cc2cccc([N+](=O)[O-])c2)C(=O)N(c2ccccc2)N(c2ccccc2)C1=O | 57.5* | -9.6 | 0.7 | -0.8 | 45.1 | -1.2
C=C1CC2C=C(NC(C)=O)CC(C1)C2 (stereo unspecified) | 0.1 | -0.1 | -2.4 | 9.6* | -36.7 | -9.5
c1cc(CNC23CC4CC(CC(C4)C2)C3)ccn1 | 84.4* | 2.1 | 4.4 | 3.3 | 22.5 | 9.1
COc1ccccc1OCC(=O)N/N=C1/C=C(C)CC1 | 2.3 | 2.2 | -10.1 | -3.7 | -11.8 | -0.2
Cc1nn(-c2ccc(F)cc2)c(Cl)c1/C=N/NC(=O)c1cccc(S(=O)(=O)N2CCCC2)c1 | 54.5* | -7.6 | 10.0 | -3.4 | -10.9 | -12.1
Cc1ccc(C(=O)c2ccc(O)cc2)cc1C | -4.8 | 1.9 | -4.7 | -0.7 | 56.5 | -14.2
CCSc1nc2ccccc2c(=O)n1CCc1ccc(OC)c(OC)c1 | nt | nt | 13.0 | 0.1 | 49.7 | nt
Cc1cc(C)cc(N(CCC#N)C(=O)CSc2nc3nc(C)cc(C)n3n2)c1 | 1.1 | 1.8 | -2.0 | 0.7 | -9.0 | 2.0
CC(=O)c1ccc(NC(=O)/C(=C\c2cccs2)NC(=O)c2ccco2)cc1 | -6.4 | 3.6 | 3.8 | 0.5 | -2.5 | 4.8
CCOC(=O)CN(C(=O)CSc1nnc(CNc2ccc(F)cc2)o1)c1ccccc1 | 14.1 | 6.1 | 0.1 | -3.0 | 12.9 | 11.4
Cc1ccc([N+](=O)[O-])cc1NC(=O)CN(C(=O)c1ccccc1Cl)C1CCCCC1 | 34.0 | -2.3 | nt | -2.8 | 32.3 | -2.3
COC(=O)c1c(C)cc(C)c2c1CC(C)(C)C2=O | nt | nt | 4.5 | -1.2 | -0.8 | nt
COc1ccc(NC(=S)Nc2ccc(N)c([N+](=O)[O-])c2)cc1 | 100.1* | -5.9 | -0.8 | 2.6 | 1.8 | -6.4
COc1ccccc1OC(C)C(=O)Nc1nc(-c2ccc(S(=O)(=O)N3CCOCC3)cc2)cs1 (stereo unspecified) | 28.9 | -2.9 | -1.3 | 5.0 | 18.5 | 1.5
CCC(C(=O)O)n1nc(-c2ccccc2)c2cc(Cl)ccc21 (stereo unspecified) | -5.8 | 13.6 | 17.6 | -2.8 | 13.3 | -7.0
CCCCN(CC)S(=O)(=O)c1ccc(C(=O)Nc2nnc(-c3cccs3)o2)cc1 | 98.7* | -9.1 | 0.0 | 4.0 | nt | -1.0
CCOC(=O)c1ccc(CNCc2ccccc2)cc1 | 99.7* | 4.5 | 2.5 | 0.1 | 26.6 | -2.6
Cc1cc(Nc2ccc(Cl)cc2)n(-c2cccc(Cl)c2)n1 | 5.7 | -10.7 | 4.5 | -0.8 | 71.6* | -6.6
COc1ccc(Nc2nc(NCCO)nc(N3CCCC3)n2)cc1 | nt | nt | -2.3 | nt | nt | nt
CC(=O)Nc1ccc(SCC(=O)N(CCC#N)c2cc(C)cc(C)c2)cc1 | 12.1 | 49.0* | -5.5 | -2.3 | -19.9 | -11.1
CC(C)C1Cc2c(sc3c2c(=O)n(-c2ccccc2)c2n[nH]c(=S)n32)CO1 (stereo unspecified) | nt | nt | 19.6 | -2.1 | 15.4 | nt
CCN1CCN(CCCOc2ccc(Cl)cc2Br)CC1 | 96.0* | -26.9 | -2.8 | -1.6 | 3.7 | -0.5
SMILES | Lmaj promast | Arbovirus anti | Rad51 HR inh | Wee1 stabilizer | CHOP inhibitor | PKD1 kinase inh
CCNC(=S)N(Cc1ccc(OC)cc1)C1CC(=O)N(c2ccc(OCC)cc2)C1=O (stereo unspecified) | 10.0 | -0.3 | -8.3 | -1.1 | 73.2* | 2.2
O=S(=O)(NCc1ccccc1)c1ccc(Cl)cc1 | -0.3 | -0.7 | -1.9 | -2.7 | -14.4 | -7.2
COC(=O)c1[nH]c2cccc(OC)c2c1NC(=O)CCN1CCN(c2cccc(Cl)c2)CC1 | 100.3* | 12.5 | -0.5 | -0.8 | 19.0 | -0.6
Cc1cc(Cl)ccc1OCc1cn2cccnc2n1 | 36.0 | 6.1 | 2.1 | -2.9 | -36.4 | 4.7
COc1ccc2[nH]c(=O)c(CN(C(=O)C3CCCO3)c3ccc(C)c(C)c3)cc2c1 (stereo unspecified) | nt | nt | -5.2 | 9.4* | -9.3 | nt
Fc1ccc2nc(Nc3nc4c(F)cc(F)cc4s3)sc2c1 | -4.3 | 25.1 | -0.9 | 2.0 | 10.2 | -6.7
CC1CCc2c(sc3ncn(CCO)c(=O)c23)C1 (stereo unspecified) | -7.2 | -1.9 | 8.5 | 0.4 | -9.8 | 7.3
CCOc1ncccc1C(=O)Nc1ccc(F)c(Cl)c1 | -3.8 | -2.1 | -6.2 | 1.0 | 16.2 | -4.2
COc1ccc(C2=NN(S(C)(=O)=O)C(c3cccs3)C2)cc1 (stereo unspecified) | 10.2 | 8.7 | -2.3 | -1.6 | -20.7 | 1.3
Cc1ccc(S(=O)(=O)N2CCN(CC(=O)NC3CCCc4ccccc43)CC2)cc1C (stereo unspecified) | 97.8* | -19.3 | 2.3 | -0.8 | 64.2 | -4.1
CCOc1cc(C(N)=O)cc(Cl)c1OCc1ccccc1 | 1.7 | -2.3 | 9.6 | 7.5 | 13.0 | -2.5
CCCN(CCC)CCNC(=O)C1CCN(Cc2nc(-c3ccc(Cl)cc3)oc2C)CC1 | 97.8* | -34.3 | 1.0 | -3.7 | -17.7 | 14.5
S=c1[nH]nc(CSCCOc2ccc(Cl)cc2Cl)o1 | nt | nt | -9.4 | 0.4 | -8.8 | nt
COc1cccc(-c2cc(C(=O)N3CCCc4ccccc43)no2)c1 | -5.4 | -0.6 | 3.6 | 0.2 | 73.1* | -11.4
COc1cc(OC)c(C(=O)NCCCN2CCOCC2)cc1OC | -0.3 | 3.3 | 14.4 | -2.8 | -6.9 | -3.2
COc1ccc(C2=CC3=C(Br)C(=O)C(C)(OC(=O)c4cnc5ccccc5n4)C(=O)C3=CO2)cc1 (stereo unspecified) | nt | nt | -4.7 | nt | nt | nt
CCc1nc2oc3ccccc3c(=O)c2c(=O)n1-c1ccc(C)cc1 | nt | nt | -24.5 | 2.8 | -8.1 | nt
Cc1ccc(C2CC(=O)C=C(Nc3ccc(Cl)cc3)C2)cc1 (stereo unspecified) | 6.5 | 1.8 | -0.2 | -2.2 | 73.5* | -5.9
COc1ccc(-c2nc(CN(C)C(C)c3ccon3)c(C)o2)c(C)c1C (stereo unspecified) | 5.7 | -1.2 | 17.7 | -0.7 | 28.2 | -9.9
CN(Cc1ccc(F)cc1)C(=O)c1cccc(OC2CCN(C3CCCC3)CC2)c1 | 92.9* | -10.8 | nt | -1.1 | 11.4 | -0.5
O=C1C=C(NCc2ccccc2)c2ccccc2C1=O | 96.7* | -35.0 | 0.1 | -0.1 | -9.1 | 2.0
CC(C)Cc1nnc(NC(=O)CCC(=O)N2CCN(S(=O)(=O)c3ccccc3)CC2)s1 | 51.9* | 3.4 | 1.8 | -0.9 | 14.2 | -9.1
CS(=O)(=O)Nc1cccc2cccnc12 | 80.3* | 0.6 | -4.0 | -1.7 | -44.2 | -13.0
COC(=O)C(CCSC)NC(=O)CNS(=O)(=O)c1ccc(F)cc1 (stereo unspecified) | -3.2 | 6.1 | 5.7 | -1.0 | -11.8 | -7.5
